ChEMBL document CHEMBL1144782, “Isoindolo[2,1-a]quinoxaline derivatives, novel potent antitumor agents with dual inhibition of tubulin polymerization and topoisomerase I” (2008)
Values joined by “and” are separate entries in the source; they are usually repeats but may differ in a detail not shown here. Equal entries are not always repeated.

How the values were obtained:
Malme-3M = experiment: Antitumor activity against human MALME3M cells; format: functional
How it was run: (§1)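 Run by the NCI in its in vitro disease-oriented screen of about 60 human tumour cell lines. For each line it reports pGI50 (50% net growth inhibition), pTGI (total growth inhibition) and pLC50 (50% net cell death), each as –log molar concentration. Where an effect was not reached within the tested range, the highest tested concentration was used.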

NCI-H226 = experiment: Antitumor activity against human NCI-H226 cells; format: functional; how it was run: as §1
SF-268 = experiment: Antitumor activity against human SF268 cells; format: functional; how it was run: as §1
CCRF-CEM [1] = experiment: Antitumor activity against human CCRF-CEM cells; format: functional; how it was run: as §1
A549 = experiment: Antitumor activity against human A549 cells; format: functional; how it was run: as §1
NCI-H522 = experiment: Antitumor activity against human NCI-H522 cells; format: functional; how it was run: as §1
MCF7 [2] = experiment: Growth inhibition of human multidrug-resistant MCF7 cells after 72 hrs by MTT assay; format: functional; details: MCF7, 72 h
How it was run: (§2)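 Growth inhibition by MTT after 72 h incubation. Resistant sublines: LoVoDoxo and MCF-7 MDR were kept in 0.1 µg/mL doxorubicin; CEMVbl-100 was selected against vinblastine. GI50 given as mean ± SEM of three independent experiments. Resistance index is resistant-line GI50 over parental GI50.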

SNB-75 = experiment: Antitumor activity against human SNB75 cells; format: functional; how it was run: as §1
HOP-62 = experiment: Antitumor activity against human HOP62 cells; format: functional; how it was run: as §1
M14 = experiment: Antitumor activity against human M14 cells; format: functional; how it was run: as §1
COLO 205 = experiment: Antitumor activity against human COLO205 cells; format: functional; how it was run: as §1
MCF7 [3] = experiment: Growth inhibition of human MCF7 cells after 72 hrs by MTT assay; format: functional; details: MCF7, 72 h; how it was run: as §2
SNB-19 = experiment: Antitumor activity against human SNB19 cells; format: functional; how it was run: as §1
RXF 393 = experiment: Antitumor activity against human RXF393 cells; format: functional; how it was run: as §1
IGROV-1 = experiment: Antitumor activity against human IGROV1 cells; format: functional; how it was run: as §1
A498 = experiment: Antitumor activity against human A498 cells; format: functional; how it was run: as §1
MDA-MB-435 = experiment: Antitumor activity against human MDA-MB-435 cells; format: functional; how it was run: as §1
MOLT-4 = experiment: Antitumor activity against human MOLT4 cells; format: functional; how it was run: as §1
UACC-62 = experiment: Antitumor activity against human UACC62 cells; format: functional
How it was run: (§3)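 NCI 60-cell-line screen. Parameters were GI50 (50% net growth inhibition), TGI and LC50, each reported as –log molar concentration. Where an effect was not reached within the tested range, the highest tested concentration was used in the calculation.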

[4] = Antitumor activity against human […] cells; format: functional; how it was run: as §1
SW-620 = experiment: Antitumor activity against human SW620 cells; format: functional; how it was run: as §3
UACC-257 = experiment: Antitumor activity against human UACC257 cells; format: functional; how it was run: as §3
CAKI-1 = experiment: Antitumor activity against human CAKI1 cells; format: functional; how it was run: as §1
HT-29 = experiment: Antitumor activity against human HT29 cells; format: functional; how it was run: as §1
KM12 = experiment: Antitumor activity against human KM12 cells; format: functional; how it was run: as §1
OVCAR-8 = experiment: Antitumor activity against human OVCAR8 cells; format: functional; how it was run: as §1
SF-295 = experiment: Antitumor activity against human SF295 cells; format: functional; how it was run: as §1
[5] = Antitumor activity against human NCI-H322 cells; format: functional; how it was run: as §1
SN12C = experiment: Antitumor activity against human SN12C cells; format: functional; how it was run: as §1
LOX IMVI = experiment: Antitumor activity against human LOXIMVI cells; format: functional; how it was run: as §1
PC-3 = experiment: Antitumor activity against human PC3 cells; format: functional; how it was run: as §1
Tubulin (Sus scrofa) = Tubulin (Sus scrofa) (UniProt P02554+P02550); experiment: Inhibition of pig brain tubulin polymerization
Chain of Tubulin (Sus scrofa) (P02550 whole entry, looked up): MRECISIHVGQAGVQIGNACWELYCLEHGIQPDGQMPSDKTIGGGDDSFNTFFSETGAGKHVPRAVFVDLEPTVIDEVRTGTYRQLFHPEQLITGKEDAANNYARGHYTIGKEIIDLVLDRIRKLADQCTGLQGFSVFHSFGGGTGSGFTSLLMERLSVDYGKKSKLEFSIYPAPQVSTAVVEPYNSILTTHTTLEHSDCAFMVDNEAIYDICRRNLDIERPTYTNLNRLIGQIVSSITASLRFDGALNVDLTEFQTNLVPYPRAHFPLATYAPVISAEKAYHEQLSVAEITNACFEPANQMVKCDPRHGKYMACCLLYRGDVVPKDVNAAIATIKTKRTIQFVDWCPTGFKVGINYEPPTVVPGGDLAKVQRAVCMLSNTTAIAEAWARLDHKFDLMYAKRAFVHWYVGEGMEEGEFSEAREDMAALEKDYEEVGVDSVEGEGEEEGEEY
Chain of Tubulin (Sus scrofa) (P02554 whole entry, looked up): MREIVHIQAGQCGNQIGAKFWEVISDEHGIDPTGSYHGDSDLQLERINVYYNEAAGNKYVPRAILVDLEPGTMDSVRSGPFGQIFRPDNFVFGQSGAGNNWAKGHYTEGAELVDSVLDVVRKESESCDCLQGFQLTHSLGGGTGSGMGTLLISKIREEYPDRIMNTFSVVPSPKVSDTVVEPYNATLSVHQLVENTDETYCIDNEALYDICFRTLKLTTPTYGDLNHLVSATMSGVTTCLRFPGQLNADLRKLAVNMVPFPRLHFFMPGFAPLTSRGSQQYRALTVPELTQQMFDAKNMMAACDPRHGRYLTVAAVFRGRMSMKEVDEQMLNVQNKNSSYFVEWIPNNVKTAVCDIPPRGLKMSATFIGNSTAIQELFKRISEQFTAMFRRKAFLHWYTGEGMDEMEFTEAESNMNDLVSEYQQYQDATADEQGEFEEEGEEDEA

SK-MEL-2 = experiment: Antitumor activity against human SKMEL2 cells; format: functional; how it was run: as §1
CCRF-CEM [6] = experiment: Growth inhibition of human vinblastine-resistant CEM cells after 72 hrs by MTT assay; format: functional; how it was run: as §2
MCF7 [7] = experiment: Resistance index, Ratio of GI50 for human multidrug-resistant MCF7 cells to GI50 for human MCF7 cells; format: functional; how it was run: as §2
EKVX = experiment: Antitumor activity against human EKVX cells; format: functional; how it was run: as §1
MCF7 [8] = experiment: Antitumor activity against human MCF7 cells; format: functional; how it was run: as §1
TK-10 = experiment: Antitumor activity against human TK10 cells; format: functional; how it was run: as §3
NCI-H460 = experiment: Cell viability against human NCI-H460 cells at 10 uM; format: functional
HOP-92 = experiment: Antitumor activity against human HOP92 cells; format: functional; how it was run: as §1
SK-MEL-28 = experiment: Antitumor activity against human SKMEL28 cells; format: functional; how it was run: as §1
[9] = read-out: Log LC50 (the source's name) (converted)

## O=c1[nH]c2ccccc2n2cc3ccccc3c12
Malme-3M
  GI50: 25.1 µM
Malme-3M; [9]
  CC50: 85.1 µM
Malme-3M; read-out: pTGI (converted)
  TGI: 46.8 µM
NCI-H226
  GI50: 2.88 µM
  LC50 (50% net cell kill): 55 µM
NCI-H226; read-out: pTGI (converted)
  TGI: 13.8 µM
SF-268
  GI50: 21.4 µM
SF-268; [9]
  CC50: > 100 µM
SF-268; read-out: pTGI (converted)
  TGI: 87.1 µM
CCRF-CEM [1]
  GI50: 5.89 µM
  LC50: > 100 µM
CCRF-CEM [1]; read-out: pTGI (converted)
  TGI: 60.3 µM
A549
  GI50: 5.89 µM
A549; [9]
  CC50: > 100 µM
A549; read-out: pTGI (converted)
  TGI: 32.4 µM
NCI-H522
  GI50: 13.8 µM
NCI-H522; [9]
  CC50: 75.9 µM
NCI-H522; read-out: pTGI (converted)
  TGI: 32.4 µM
MCF7 [2]
  GI50: 10.6 µM
SNB-75
  GI50: 13.5 µM and 1.91 µM
SNB-75; Homo sapiens, SNB-75
  LC50: > 100 µM
SNB-75; Homo sapiens, SNB-75, read-out: pTGI (converted)
  TGI: 74.1 µM
HOP-62
  GI50: 4.37 µM
  LC50 (50% net cell death): 52.5 µM
HOP-62; read-out: pTGI (converted)
  TGI: 17.8 µM
M14
  GI50: 6.46 µM
M14; [9]
  CC50: 64.6 µM
M14; read-out: pTGI (converted)
  TGI: 22.9 µM
COLO 205
  GI50: 4.57 µM
  LC50: > 100 µM
COLO 205; read-out: pTGI (converted)
  TGI: > 100 µM
MCF7 [3]
  GI50: 6.5 µM
SNB-19
  GI50: 8.91 µM
SNB-19; [9]
  CC50: > 100 µM
SNB-19; read-out: pTGI (converted)
  TGI: > 100 µM
RXF 393
  GI50: 6.31 µM
RXF 393; [9]
  CC50: > 100 µM
RXF 393; read-out: pTGI (converted)
  TGI: 30.2 µM
IGROV-1
  GI50: 10.2 µM
IGROV-1; [9]
  CC50: 63.1 µM
IGROV-1; read-out: pTGI (converted)
  TGI: 25.7 µM
A498
  GI50: 11.2 µM
A498; [9]
  CC50: 64.6 µM
A498; read-out: pTGI (converted)
  TGI: 26.9 µM
MDA-MB-435
  GI50: 16.2 µM
  LC50 (50% net cell death): 58.9 µM
MDA-MB-435; read-out: pTGI (converted)
  TGI: 30.9 µM
MOLT-4
  GI50: 3.63 µM
  LC50: > 100 µM
MOLT-4; read-out: pTGI (converted)
  TGI: 8.71 µM
UACC-62
  GI50: 3.24 µM
  LC50: 45.7 µM
UACC-62; read-out: pTGI (converted)
  TGI: 15.8 µM
[4]
  GI50: 0.955 µM
  LC50: 58.9 µM
[4]; read-out: pTGI (converted)
  TGI: 10.2 µM
SW-620
  GI50: 3.72 µM
SW-620; [9]
  CC50: > 100 µM
SW-620; read-out: pTGI (converted)
  TGI: > 100 µM
UACC-257
  GI50: 15.1 µM
  LC50: 72.4 µM
UACC-257; read-out: pTGI (converted)
  TGI: 33.1 µM
CAKI-1
  GI50: 17.8 µM
  LC50: 70.8 µM
CAKI-1; read-out: pTGI (converted)
  TGI: 35.5 µM
HT-29
  GI50: 4.37 µM
  LC50: > 100 µM
HT-29; read-out: pTGI (converted)
  TGI: > 100 µM
KM12
  GI50: 19.1 µM
  LC50 (50% net cell death): 83.2 µM
KM12; read-out: pTGI (converted)
  TGI: 39.8 µM
OVCAR-8
  GI50: 5.25 µM
  LC50 (50% net cell death): > 100 µM
OVCAR-8; read-out: pTGI (converted)
  TGI: 33.1 µM
SF-295
  GI50: 17.8 µM
SF-295; [9]
  CC50: 70.8 µM
SF-295; read-out: pTGI (converted)
  TGI: 35.5 µM
[5]
  GI50: 24 µM
  LC50 (50% net cell death): 89.1 µM
[5]; read-out: pTGI (converted)
  TGI: 46.8 µM
SN12C
  GI50: 1.66 µM
  LC50: 31.6 µM
SN12C; read-out: pTGI (converted)
  TGI: 6.31 µM
LOX IMVI
  GI50: 3.02 µM
  LC50 (50% net cell kill): 85.1 µM
LOX IMVI; read-out: pTGI (converted)
  TGI: 12 µM
PC-3
  GI50: 5.75 µM
  LC50 (50% net cell death): > 100 µM
PC-3; read-out: pTGI (converted)
  TGI: 28.8 µM
Tubulin (Sus scrofa)
  Activity: > 10 µM
SK-MEL-2
  GI50: 20.4 µM
  LC50: 72.4 µM
SK-MEL-2; read-out: pTGI (converted)
  TGI: 38.9 µM
CCRF-CEM [6]
  GI50: 3.8 µM
MCF7 [7]
  RatioGI50: 1.6
EKVX
  GI50: 4.79 µM
  LC50 (50% net cell kill): > 100 µM
EKVX; read-out: pTGI (converted)
  TGI: 69.2 µM
MCF7 [8]
  GI50: 10.5 µM
  LC50 (50% net cell kill): > 100 µM
MCF7 [8]; read-out: pTGI (converted)
  TGI: > 100 µM
TK-10
  GI50: 20.4 µM
TK-10; [9]
  CC50: 66.1 µM
TK-10; read-out: pTGI (converted)
  TGI: 37.2 µM
NCI-H460
  Activity: 0%
HOP-92
  GI50: 3.98 µM
  LC50: 51.3 µM
HOP-92; read-out: pTGI (converted)
  TGI: 18.6 µM
SK-MEL-28
  GI50: 22.4 µM
SK-MEL-28; [9]
  CC50: > 100 µM
SK-MEL-28; read-out: pTGI (converted)
  TGI: > 100 µM
